For one assay, the system named is PC-3. The assay can be described thus: Cytotoxicity against human PC3 cells after 72 hrs by SRB assay. Type of assay: functional, cell-based. Conditions: PC-3, 48 h, in the assay text read “48 hrs” for “72 hrs”. The procedure, abridged: (§1)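 Cells seeded in RPMI 1640 with 5% FBS at 37 °C, 5% CO2; after 24 h, two plates per line fixed in situ with TCA as time-zero. Drug added, then 48 h further incubation at 37 °C. Fixed with cold TCA, stained with 0.4% w/v SRB in 1% acetic acid, bound dye solubilized in 10 mM trizma base, absorbance 515 nm. IC50 = concentration halving absorbance versus untreated cells.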
In general terms: Sulforhodamine B stains cellular protein and so reports cell mass.

For a further assay, the system named is HT-29. Put plainly: Cytotoxicity against human HT-29 cells after 72 hrs by SRB assay. The class given is functional, cell-based. To be noted: HT-29, 48 h, in the assay text read “48 hrs” for “72 hrs”. The procedure, abridged: as §1

Molecules are shown by their SMILES. Where only a bound is given, the exact number is not on record here.

This note sets out measurements from ChEMBL document CHEMBL1151164, “New prostanoids with cytotoxic activity from Taiwanese octocoral Clavularia viridis” (J Nat Prod, 2004).

`CCCCC/C=C\C[C@]1(O)C=CC(=O)/C1=C/C=C/CCCC(=O)OC`: the results for the IC50 in the assay with PC-3 and with HT-29 were 5.4 µM and 4.1 µM, respectively.
The corresponding values for `CCCCC/C=C\C[C@]1(O)C=CC(=O)/C1=C/C=C\CCCC(=O)OC` are 7.2 µM and 6 µM.
With `CCCCC/C=C\C[C@@]1(O)C=C(Br)C(=O)/C1=C/C=C/CCCC(=O)OC` [BROMOVULONE II], the 50% inhibitory concentration (IC50) (commonly the concentration that gives 50% inhibition) turned out to be 5.6 µM in the assay on PC-3 and 5.4 µM in the assay on HT-29.
Taken in the same sequence, the figures for `CCCCC/C=C\C[C@@]1(O)C=C(I)C(=O)/C1=C\C=C\CCCC(=O)OC` [IODOVULONE III] were 6.7 µM and above 10 µM.
Taken in the same sequence, the figures for `CCCCC/C=C\C[C@@]1(O)C=C(I)C(=O)/C1=C/C=C/CCCC(=O)OC` [IODOVULONE II] were 3.9 µM and 6.5 µM.
In the assay on PC-3, `CCCCC/C=C\C[C@@]1(O)C=C(Cl)C(=O)/C1=C\C=C\CCCC(=O)OC` [CHLOROVULONE II] yielded an IC50 of 0.8 µM.
As for `CCCCC/C=C\C[C@@]1(O)C=C(Br)C(=O)/C1=C\C=C\CCCC(=O)OC` [BROMOCLAVULONE III], the IC50 in the assay with PC-3 and in the assay with HT-29 was 0.5 µM in each case.
As for `CCCCC/C=C\C[C@@]1(O)C=C(Cl)C(=O)/C1=C/C=C/CCCC(=O)OC` [CHLOROVULONE III], the values for the IC50 in the assay on PC-3 and in the assay on HT-29 were 1.9 µM and 2.7 µM, respectively.
Taken in the same sequence, the figures for `CCCCC/C=C\C[C@]1(OC(C)=O)C=CC(=O)/C1=C/C=C/CCCC(=O)OC` [CLAVIRIDENONE E] were 3.5 µM and above 10 µM.
Taken in the same sequence, the figures for `CCCCC/C=C\C[C@]1(O)C=CC(=O)/C1=C\C=C\CCCC(=O)OC` were 3.9 µM and 7.9 µM.
